Source: paper PMC3709443 (Natural product communications, 2009)
Converted amounts (≈) assume the structure as drawn. Like-named read-outs stand apart in the source and are kept apart here.

Columns and labels:
[1] = tested on: Mycobacterium intracellulare ATCC 23068; test: Antimicrobial susceptibility assay, M. intracellulare; assay type: cell-based; settings: for M. intracellulare IC50: first value of IC50/MIC
Summary of the method: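 Modified Alamar Blue procedure within modified CLSI methods. Test compound in DMSO, serially diluted in 20% DMSO/saline, duplicate wells. Inoculum in assay medium to target CFU/mL. Fluorescence 544ex/590em read before and after incubation. IC50 from percent growth vs concentration. MIC is the lowest concentration with no detectable growth. MBC from 5 μL of clear wells subcultured on agar. Ciprofloxacin control.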

[2] = tested on: SK-MEL: Human malignant melanoma; test: Cytotoxicity assay; assay type: cell-based; settings: for SK-MEL IC50: 48 hours, Neutral Red
Summary of the method: (§1)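 ATCC-sourced cells seeded at 25000 cells/well and incubated 24 h. Test compound was then added at various concentrations for a further 48 h. Viable cells were measured by a modified Neutral Red procedure. IC50 was determined from dose-response curves of percent growth inhibition. Doxorubicin was the positive control and DMSO the vehicle control.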

[3] = tested on: methicillin-resistant Staphylococcus aureus ATCC 43300 (MRS); test: Antimicrobial susceptibility assay, MRS; assay type: cell-based; settings: for MRS IC50: first value of IC50/MIC
Summary of the method: (§2)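 Modified CLSI broth dilution with test compound dissolved in DMSO and serially diluted in 20% DMSO/saline, in duplicate. Inoculum prepared to target CFU/mL. Plates read at 630 nm before and after incubation. IC50 from percent growth vs concentration. MIC is the lowest concentration with no detectable growth. MBC is the lowest concentration giving no growth when 5 μL from clear wells is subcultured on agar. Ciprofloxacin control.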

[4] = tested on: SK-OV-3: Human ovarycarcinoma; test: Cytotoxicity assay; assay type: cell-based; settings: for SK-OV-3 IC50: 48 hours, Neutral Red
Summary of the method: as §1

[5] = tested on: BT-549: Human ductal carcinoma; test: Cytotoxicity assay; assay type: cell-based; settings: for BT-549 IC50: 48 hours, Neutral Red
Summary of the method: as §1

[6] = tested on: Cryptococcus neoformans ATCC 90113; test: Antimicrobial susceptibility assay, C. neoformans; assay type: cell-based; settings: for C. neoformans IC50: first value of IC50/MIC, 50% inhibition of growth; for C. neoformans MIC: second value of IC50/MIC, no detectable growth
Summary of the method: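 Modified CLSI broth dilution. Test compound in DMSO, serially diluted in 20% DMSO/saline, duplicate wells. Inoculum in assay medium to target CFU/mL, with growth, solvent and media controls. Absorbance at 630 nm before and after incubation. IC50 from percent growth vs concentration. MIC is the lowest concentration without detectable growth. MFC comes from 5 μL of clear wells plated on agar, no growth. Amphotericin B control.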

[7] = tested on: Escherichia coli ATCC 35218; test: Antimicrobial susceptibility assay, E. coli; assay type: cell-based; settings: for E. coli IC50: first value of IC50/MIC
Summary of the method: as §2

[8] = tested on: Leishmania donovani promastigotes; test: Antileishmanial assay; assay type: cell-based; settings: for L. donovani IC50 / L. donovani IC90: promastigotes, 26°C, 72 hours; for IC50 / IC90: Leishmania donovani, 72 h; for IC50: read-out: L. donovani IC50; for IC90: read-out: L. donovani IC90
Summary of the method: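 L. donovani promastigote culture at 2×10^6 cells/mL exposed to diluted test compound in 96-well format. Incubation 26°C, 72 h. Growth read by Alamar blue. IC50 computed from the growth-inhibition curve. Pentamidine and amphotericin B served as reference agents.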

[9] = tested on: P. falciparum W2 (chloroquine-resistant clone); test: Antimalarial parasite LDH assay, W2 strain; assay type: cell-based, Plasmodium falciparum; settings: for P. falciparum W2 IC50: chloroquine-resistant clone, 72 h, pLDH readout; for IC50: Plasmodium falciparum, W2, 72 h, read-out: P. falciparum W2 IC50
[10] = tested on: LLC-PK11: Pig kidney epithelial; test: Cytotoxicity assay; assay type: cell-based; settings: 48 hours; Neutral Red
Summary of the method: as §1

[11] = tested on: Aspergillus fumigatus ATCC 90906; test: Antimicrobial susceptibility assay, A. fumigatus; assay type: cell-based; settings: for A. fumigatus IC50: first value of IC50/MIC
Summary of the method: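 Modified CLSI broth dilution. Test compound dissolved in DMSO, serially diluted in 20% DMSO/saline and plated in duplicate. Inoculum prepared in assay medium to target CFU/mL. Fluorescence (544ex/590em) read before and after incubation. IC50 from percent growth vs concentration. MIC is the lowest concentration with no detectable growth. MFC is taken from 5 μL of each clear well subcultured on agar. Amphotericin B control.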

[12] = tested on: KB: Human epidermoid carcinoma; test: Cytotoxicity assay; assay type: cell-based; settings: for KB IC50: 48 hours, Neutral Red
Summary of the method: as §1

[13] = tested on: P. falciparum D6 (chloroquine-sensitive clone); test: Antimalarial parasite LDH assay, D6 strain; assay type: cell-based, Plasmodium falciparum; settings: for P. falciparum D6 IC50: chloroquine-sensitive clone, 72 h, pLDH readout; for IC50: Plasmodium falciparum, D6, 72 h, read-out: P. falciparum D6 IC50
[14] = tested on: VERO cells (monkey kidney fibroblasts); test: Cytotoxicity to VERO cells; assay type: cell-based; settings: for VERO cells IC50: Table 2, maximum dose tested 4760 ng/mL; for IC50: Primates, Vero

## 6-Hydroxy-5-normethylbudmunchiamine K [Compound 4]
[1]
  M. intracellulare IC50: 20.0 mg/L
[2]
  SK-MEL IC50: 5.7 mg/L
[3]
  MRS IC50: 20.0 mg/L
[4]
  SK-OV-3 IC50: 6.2 mg/L
[5]
  BT-549 IC50: 6.0 mg/L
[6]
  C. neoformans IC50: 6.0 mg/L
  antimicrobial activity against C. neoformans in words: weakly active
  C. neoformans MIC: 10.0 mg/L
[7]
  E. coli IC50: -/- (- =Not Active)
[8]
  L. donovani IC50: 2.1 mg/L
  L. donovani IC90: 7 mg/L
[9]
  P. falciparum W2 IC50: 0.27 mg/L
[10]
  LLC-PK11 IC50: 6.0 mg/L
[11]
  A. fumigatus IC50: -/- (- =Not Active)
[12]
  KB IC50: 5.4 mg/L
[13]
  P. falciparum D6 IC50: 0.12 mg/L
[14]
  VERO cells IC50: NC (NC = Not cytotoxic (up to the maximum dose tested of 4760 ng/mL))

## 6-Hydroxybudmunchiamine K [Compound 2]
[1]
  M. intracellulare IC50: -/- (- =Not Active)
[2]
  SK-MEL IC50: 5.8 mg/L
[3]
  MRS IC50: -/- (- =Not Active)
[4]
  SK-OV-3 IC50: 6.5 mg/L
[5]
  BT-549 IC50: 6.0 mg/L
[6]
  C. neoformans IC50: 10.0 mg/L
  antimicrobial activity against C. neoformans in words: weakly active
  C. neoformans MIC: 20.0 mg/L
[7]
  E. coli IC50: -/- (- =Not Active)
[8]
  L. donovani IC50: 3.4 mg/L
  L. donovani IC90: 7 mg/L
[9]
  P. falciparum W2 IC50: 0.22 mg/L
[10]
  LLC-PK11 IC50: 5.3 mg/L
[11]
  A. fumigatus IC50: -/- (- =Not Active)
[12]
  KB IC50: 6.0 mg/L
[13]
  P. falciparum D6 IC50: 0.16 mg/L
[14]
  VERO cells IC50: NC (NC = Not cytotoxic (up to the maximum dose tested of 4760 ng/mL))

## C[C@@H]1[C@H](O)[C@@H](C)/C=C/C=C/C=C/C=C/C=C/C=C/C=C/[C@H](O[C@@H]2O[C@H](C)[C@@H](O)[C@H](N)[C@@H]2O)C[C@@H]2O[C@](O)(C[C@@H](O)C[C@@H](O)[C@H](O)CC[C@@H](O)C[C@@H](O)CC(=O)O[C@H]1C)C[C@H](O)[C@H]2C(=O)O [Amphotericin B, amphotericin B, reference compound]
[6]; Cryptococcus neoformans, ATCC90113, read-out: C. neoformans IC50
  IC50: 0.8 mg/L (≈ 0.866 µM)
[6]; Cryptococcus neoformans, ATCC90113, read-out: C. neoformans MIC
  MIC: 1.25 mg/L (≈ 1.35 µM)
[8]
  IC50: 0.32 mg/L (≈ 0.346 µM)
  IC90: 0.8 mg/L (≈ 0.866 µM)
[11]; Aspergillus fumigatus, ATCC90906, read-out: A. fumigatus IC50
  IC50: 0.6 mg/L (≈ 0.649 µM)
[11]; Aspergillus fumigatus, ATCC90906, read-out: A. fumigatus MIC
  MIC: 1.25 mg/L (≈ 1.35 µM)

## C[C@@H]1CC[C@H]2[C@@H](C)C(=O)O[C@@H]3O[C@@]4(C)CC[C@@H]1[C@]32OO4 [Artemisinin, artemisinin, reference compound]
[9]
  IC50: 0.006 mg/L (≈ 0.0213 µM)
[13]
  IC50: 0.01 mg/L (≈ 0.0354 µM)
[14]; read-out: VERO cells IC50
  IC50: > 4.76 mg/L

## CCN(CC)CCCC(C)Nc1ccnc2cc(Cl)ccc12 (stereo not drawn) [Chloroquine, chloroquine, reference compound]
[9]
  IC50: 0.135 mg/L (≈ 0.422 µM)
[13]
  IC50: 0.015 mg/L (≈ 0.0469 µM)
[14]; read-out: VERO cells IC50
  IC50: > 4.76 mg/L

## O=C(O)c1cn(C2CC2)c2cc(N3CCNCC3)c(F)cc2c1=O [Ciprofloxacin, ciprofloxacin, reference compound]
[1]; Mycobacterium intracellulare, ATCC23068, read-out: M. intracellulare IC50
  IC50: 0.5 mg/L (≈ 1.51 µM)
[1]; Mycobacterium intracellulare, ATCC23068, read-out: M. intracellulare MIC
  MIC: 1 mg/L (≈ 3.02 µM)
[3]; Staphylococcus aureus, ATCC43300, read-out: MRS IC50
  IC50: 0.09 mg/L (≈ 0.272 µM)
[3]; Staphylococcus aureus, ATCC43300, read-out: MRS MIC
  MIC: 0.5 mg/L (≈ 1.51 µM)
[7]; Escherichia coli, ATCC35218, read-out: E. coli IC50
  IC50: 0.004 mg/L (≈ 0.0121 µM)

## CCCCCCCCCCCCCCCC1CC(=O)NCCCN(C)CCCCN(C)CCCN1 (stereo not drawn) [Compound 3, 5-Normethylbudmunchiamine K]
[1]
  M. intracellulare IC50: 4.0 mg/L
[1]; second value of IC50/MIC
  M. intracellulare MIC: 20.0 mg/L
[2]
  SK-MEL IC50: 2.0 mg/L
[3]
  MRS IC50: 6.5 mg/L
[3]; second value of IC50/MIC
  MRS MIC: 10.0 mg/L
[4]
  SK-OV-3 IC50: 4.8 mg/L
[5]
  BT-549 IC50: 2.0 mg/L
[6]
  C. neoformans IC50: 1.0 mg/L
  C. neoformans MIC: 2.5 mg/L
[7]
  E. coli IC50: 6.5 mg/L
[7]; second value of IC50/MIC
  E. coli MIC: 10.0 mg/L
[8]; in words
  antileishmanial activity compared with pentamidine: more potent than pentamidine
[8]
  L. donovani IC50: 0.8 mg/L
  L. donovani IC90: 1.3 mg/L
[9]
  P. falciparum W2 IC50: 0.21 mg/L
[10]
  LLC-PK11 IC50: 2.5 mg/L
[11]
  A. fumigatus IC50: -/- (- =Not Active)
[12]
  KB IC50: 2.3 mg/L
[13]
  P. falciparum D6 IC50: 0.14 mg/L
[14]
  VERO cells IC50: 3 mg/L

## COc1cccc2c1C(=O)c1c(O)c3c(c(O)c1C2=O)C[C@@](O)(C(=O)CO)C[C@@H]3O[C@H]1C[C@H](N)[C@H](O)[C@H](C)O1 [Doxorubicin, reference compound]
[2]; Homo sapiens, 48 h, read-out: SK-MEL IC50
  IC50: 0.85 mg/L (≈ 1.56 µM)
[4]; Homo sapiens, SK-OV-3, 48 h, read-out: SK-OV-3 IC50
  IC50: 0.9 mg/L (≈ 1.66 µM)
[5]; Homo sapiens, BT-549, 48 h, read-out: BT-549 IC50
  IC50: 0.9 mg/L (≈ 1.66 µM)
[12]; Homo sapiens, 48 h, read-out: KB IC50
  IC50: 0.9 mg/L (≈ 1.66 µM)
[14]; 48 h, read-out: VERO IC50
  IC50: > 5 mg/L

## N=C(N)c1ccc(OCCCCCOc2ccc(C(=N)N)cc2)cc1 [Pentamidine, reference compound]
[8]
  IC50: 2.1 mg/L (≈ 6.17 µM)
  IC90: 4 mg/L (≈ 11.7 µM)
